Experimental data collected from several papers.
Lines come from different studies, so protocols differ.
ALK: ALK tyrosine kinase receptor (ALK, Homo sapiens, UniProt Q9UM73)
CTSB: Cathepsin B (CTSB, Homo sapiens, UniProt P07858)
SIRT6: NAD-dependent protein deacylase sirtuin-6 (SIRT6, Homo sapiens, UniProt Q8N6T7)
SLC47A1: Multidrug and toxin extrusion protein 1 (SLC47A1, Homo sapiens, UniProt Q96FL8)
CCR2: C-C chemokine receptor type 2 (CCR2, Homo sapiens, UniProt P41597)
TEK: Angiopoietin-1 receptor (TEK, Homo sapiens, UniProt Q02763)
PTPRC: Receptor-type tyrosine-protein phosphatase C (PTPRC, Homo sapiens, UniProt P08575)
MAPK10: Mitogen-activated protein kinase 10 (MAPK10, Homo sapiens, UniProt P53779)
CCR5: C-C chemokine receptor type 5 (CCR5, Homo sapiens, UniProt P51681)
FASN: Fatty acid synthase (FASN, Gallus gallus, UniProt P12276)

O=[N+]([O-])C=Cc1ccc2[nH]c3ncc(Cl)cc3c2c1
IC50 (ALK; enzyme activity, inhibitor, ELISA): 3.3 µM

Cc1nc2ccc(Br)cc2c(=O)n1/N=C/c1ccc(C(=O)O)cc1
IC50 (CTSB; enzyme activity, inhibitor): 33.5 µM

O=C(O)CC(=O)C(=O)O
IC50 (LDHA (Oryctolagus cuniculus, UniProt P13491); enzyme activity, inhibitor): 3320 µM

Nc1nonc1-n1cc(C(=O)N/N=C/c2ccc(O)c(O)c2O)nn1
IC50 (SIRT6; enzyme activity, inhibitor, fluorescence): 26 µM

CN(C)CCC=C1c2ccccc2CCc2ccccc21
IC50 (SLC47A1; transporter uptake, inhibitor, radiometric; HEK293; 5 min): 29.6 µM

Cc1cc(Nc2cc(CN3CCOCC3)c3nc(C)c(Cc4ccc(Cl)cc4F)n3n2)n[nH]1
IC50 (Vascular endothelial growth factor receptor 3 (FLT4, Homo sapiens, UniProt P35916); enzyme activity, inhibitor, TR-FRET): 0.025 µM

COc1ccc(CONC(=O)c2ccc(C(N)=O)cc2)cc1
IC50 (SIRT6; enzyme activity, inhibitor, fluorescence): 7.49 µM

O=C(Nc1ccn(Cc2ccc(O)cc2C(F)(F)F)n1)c1c(F)cccc1F
IC50 (Transient receptor potential cation channel subfamily V member 4 (Trpv4, Rattus norvegicus, UniProt Q9ERZ8); ion current): > 10 µM

CN(Cc1ccc(NC(=O)C2=Cc3cc(-c4ccc(OCCCF)cc4)ccc3CCC2)cc1)C1CCOCC1
IC50 (CCR2; ligand displacement, radioligand; cell membranes): 0.118 µM

NC(=O)c1ccc(C(=O)NOCc2cc(Cl)cc(Cl)c2)cc1
IC50 (SIRT6; enzyme activity, inhibitor, fluorescence): 2.97 µM

CN(Cc1ccc(NC(=O)C2=Cc3cc(-c4ccc(OCCCO)cc4)ccc3CCC2)cc1)C1CCOCC1
IC50 (CCR2; ligand displacement, radioligand; cell membranes): 0.199 µM

Nc1nonc1-n1cc(C(=O)N/N=C/c2ccc(C(F)(F)F)cc2C(F)(F)F)nn1
IC50 (SIRT6; enzyme activity, inhibitor, fluorescence): 2.69 µM

NC(=O)c1ccc[n+]([C@@H]2O[C@H](COP(=O)([O-])OP(=O)(O)OC[C@H]3O[C@@H](n4cnc5c(N)ncnc54)[C@H](O)[C@@H]3O)[C@@H](O)[C@H]2O)c1
IC50 (Poly [ADP-ribose] polymerase 2 (PARP2, Homo sapiens, UniProt Q9UGN5); enzyme activity, inhibitor): 50 µM

Cc1cnc(-c2ccc(-c3ccc(NC(=O)Nc4c(F)cc(F)cc4F)cc3F)c3c2C(=O)NC3)[nH]1
IC50 (TEK; enzyme activity, inhibitor): 0.0065 µM

O=C(Oc1cc(O)cc2c1C[C@@H](OC(=O)c1cc(O)c(O)c(O)c1)[C@@H](c1cc(O)c(O)c(O)c1)O2)c1cc(O)c(O)c(O)c1
IC50 (PTPRC; enzyme activity, inhibitor, fluorescence): 0.5 µM

COc1ccc2c(Oc3ccc4c(C(=O)Nc5ccccc5N)cccc4c3)ccnc2c1
IC50 (MAPK10; enzyme activity, inhibitor): > 0.5 µM

Cc1nc2ccc(Cl)cc2c(=O)n1NC1=NC(=O)CS1
IC50 (CTSB; enzyme activity, inhibitor): 74.5 µM

C/C(=C\C(=O)OCCCCCCCCC(=O)O)C[C@@H]1OC[C@H](C[C@@H]2O[C@H]2[C@@H](C)[C@H](C)O)[C@@H](O)[C@H]1O
IC50 (CCR5; calcium signal, antagonist): 10.6 µM

C[C@@H]1CCO[C@H]2Cn3cc(C(=O)NCc4ccc(F)cc4F)c(=O)c(O)c3C(=O)N12
IC50 (SLC47A1; transporter uptake, inhibitor, radiometric; HEK293; 5 min, pH 8.5): 6.3 µM

NCc1cccc(C(=O)NOCc2ccc(C(F)(F)F)cc2)c1
IC50 (SIRT6; enzyme activity, inhibitor, fluorescence): 41.2 µM

Oc1ccc(-c2ccc3[nH]c4ncc(/C=C/c5cccc(F)c5)cc4c3c2)cc1
IC50 (ALK; enzyme activity, inhibitor, ELISA): > 10 µM

CNC[C@]1(c2ccc(F)cc2F)C[C@H]1Oc1ccc(C#N)cc1-c1cc(C)[nH]n1 (racemic)
IC50 (ALK; enzyme activity, inhibitor, TR-FRET): 0.049 µM

Cc1ccc(C(=O)Nc2ccc(Oc3cc4cnn(C)c4cc3-c3cn[nH]c3)c(F)c2)c(=O)n1-c1ccc(F)cc1
IC50 (TEK; cell growth or viability, ATP luminescence): 0.063 µM

COC(=O)[C@@]1(c2ccc(F)cc2F)C[C@@H]1Oc1ccc(C#N)cc1-c1cc(C)[nH]n1 (racemic)
IC50 (ALK; phosphorylation in cells, inhibitor, ELISA): 0.45 µM

CN(Cc1ccc(NC(=O)C2=Cc3cc(-c4ccc(OCCCCCCCF)cc4)ccc3CCC2)cc1)C1CCOCC1
IC50 (CCR5; ligand displacement, radioligand; cell membranes): 3.6 µM

CSc1ccc(/C=C2/C(C)=C(CC(=O)O)c3cc(F)ccc32)cc1
IC50 (Dual specificity calcium/calmodulin-dependent 3',5'-cyclic nucleotide phosphodiesterase 1A (PDE1A, Homo sapiens, UniProt P54750); enzyme activity, inhibitor): > 100 µM

Cc1cc(-c2cc(C#N)ccc2O[C@@H]2C[C@]2(CO)c2ccc(F)cc2F)n[nH]1 (racemic)
IC50 (ALK; enzyme activity, inhibitor, TR-FRET): 0.034 µM

CNC(=O)c1cc2c(Oc3ccc(NC(=O)C4(C(=O)Nc5ccc(F)cc5)CC4)cc3)ccnc2cc1OC
IC50 (TEK; enzyme activity, inhibitor, radiometric): 0.032 µM

Cc1cc(-c2cc(C#N)ccc2O[C@@H]2C[C@]2(CN)c2ccc(F)cc2F)n[nH]1 (racemic)
IC50 (ALK; phosphorylation in cells, inhibitor, ELISA): 0.16 µM

O=C(O)c1cc(O)c2c(c1)[C@H]([C@H]1c3cc(C(=O)O)cc(O)c3C(=O)c3c(O[C@@H]4O[C@H](CO)[C@@H](O)[C@H](O)[C@H]4O)cccc31)c1cccc(O[C@@H]3O[C@H](CO)[C@@H](O)[C@H](O)[C@H]3O)c1C2=O
IC50 (PTPRC; enzyme activity, inhibitor, fluorescence): 2 µM

Nc1ncc2c(n1)-c1c([nH]c3ccc(-c4ccc(F)cc4)cc13)CCC2
IC50 (Myosin light chain kinase family member 4 (MYLK4, Homo sapiens, UniProt Q86YV6); enzyme activity, inhibitor, radiometric): 0.035 µM

CN1CCN(c2ccc(Nc3ncc4cc(C#N)c(=O)n(C5CCCC5)c4n3)cc2)CC1
IC50 (Serine/threonine-protein kinase D3 (PRKD3, Homo sapiens, UniProt O94806); enzyme activity, inhibitor): 0.0709 µM

CC(C)C[C@H](NC(=O)[C@H](CC(N)=O)NC(=O)[C@@H](N)CC(C)C)C(=O)NCC(=O)NCCCCNC(=O)c1ccc(-c2n[nH]c3ccccc23)cc1
IC50 (MAPK10; enzyme activity, inhibitor): 0.157 µM

COC[C@]1(c2ccc(F)cc2F)C[C@H]1Oc1ccc(C#N)cc1-c1cc(C)[nH]n1 (racemic)
IC50 (ALK; enzyme activity, inhibitor, TR-FRET): 0.043 µM

C=C(C)[C@H](CC=C(C)C)Cc1c(O)cc(O)c2c1O[C@H](c1ccc(O)cc1O)CC2=O
IC50 (FASN; enzyme activity, inhibitor, radiometric): 6.7 µM

NC(=O)c1ccc(C(=O)NOCc2ccc(Sc3cccc(C(F)(F)F)c3)c(C(F)(F)F)c2)cc1
IC50 (SIRT6; enzyme activity, inhibitor, fluorescence): 1.1 µM

COc1cc(O)c(CC=C(C)C)c2c1C(=O)CC(c1ccc(O)cc1)O2 (stereo not shown)
IC50 (FASN; enzyme activity, inhibitor, radiometric): > 100 µM

CN(Cc1ccc(NC(=O)C2=Cc3cc(-c4ccc(OCCCCCO)cc4)ccc3CCC2)cc1)C1CCOCC1
IC50 (CCR2; calcium signal, antagonist): 0.01 µM

NC(=O)c1ccc(C(=O)NOCc2ccc(Sc3ccc(Cl)cc3)c(C(F)(F)F)c2)cc1
IC50 (SIRT6; enzyme activity, inhibitor, fluorescence): 1.51 µM

CSc1nc(C)c(-c2ccnc(NC3CCOCC3)c2)[nH]1
IC50 (MAPK10; enzyme activity, inhibitor, ELISA): 2.63 µM

Cc1cc(-c2cccc(S(C)(=O)=O)c2)[nH]n1
IC50 (ALK; enzyme activity, inhibitor, TR-FRET): 120 µM

CCn1c(-c2nc3ccc(C(=O)N4CCCC(N)C4)cc3n2C)cc2ccccc21 (stereo not shown)
IC50 (Sodium channel protein type 5 subunit alpha (SCN5A, Homo sapiens, UniProt Q14524); ion current, inhibitor): 31.6 µM

COc1cc(/C=N/n2c(C)nc3ccc(Br)cc3c2=O)ccc1O
IC50 (CTSB; enzyme activity, inhibitor): 33.5 µM

NC(=O)c1ccc(C(=O)NOCc2ccc(Sc3ccc(F)cc3)c(C(F)(F)F)c2)cc1
IC50 (SIRT6; enzyme activity, inhibitor, fluorescence): 2.35 µM

Cc1cc(-c2cccc(C(C)(C)C)c2)[nH]n1
IC50 (ALK; enzyme activity, inhibitor, TR-FRET): 270 µM

NC(=O)c1ccc(C(=O)NOCc2ccc(Sc3cc(F)cc(F)c3)c(C(F)(F)F)c2)cc1
IC50 (SIRT6; enzyme activity, inhibitor, fluorescence): 1.3 µM

CC(C)c1ccc(NC(=O)CCc2nc(O)c3c4c(sc3n2)CCC4)cc1
IC50 (Pantothenate kinase 1 (Homo sapiens, UniProt Q8TE04); enzyme activity, inhibitor, ATP luminescence): 0.02 µM

COc1ccc(-c2ccc3[nH]c4ncc(C=Cc5ccccc5)cc4c3c2)cc1
IC50 (ALK; enzyme activity, inhibitor, ELISA): 1.2 µM

NC(=O)c1ccc(C(=O)NOCc2ccc(C(F)(F)F)cc2)cc1
IC50 (SIRT6; enzyme activity, inhibitor, fluorescence): 3.13 µM
